Here are results for 12 compounds from ChEMBL document CHEMBL1135398, “Methanocarba modification of uracil and adenine nucleotides: high potency of Northern ring conformation at P2Y1, P2Y2, P2Y4, and P2Y11 but not P2Y6 receptors” (J Med Chem, 2002).

Active and inactive are the calls of the source. The calls are words filed in the database; no cut-off is given here.

As a reminder, the EC50 is the concentration that produces a half-maximal response.

Holding throughout (format): functional
In test [1] the target is P2Y purinoceptor 1 (Meleagris gallopavo) (UniProt P49652). Description: Measure of Agonist Potency at turkey Purinoceptor P2Y1 stably expressed in […] astrocytoma cell; NE means no effect at 100 uM.
Test [2] addresses T1, P2Y purinoceptor 6 (Homo sapiens, UniProt Q15077). As to the kind of experiment: Measure of Agonist Potency at human P2Y purinoceptor 6 (hP2Y6) stably expressed in […] astrocytoma cell; NE means no effect at 100 uM. In short, it runs like this: (§1)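 1321N1 cells stably expressing the human receptor were labelled overnight with 1 μCi [³H]myo-inositol per well in inositol-free DMEM. [³H]inositol phosphate formation was then measured over 10 min at 37 °C with 10 mM LiCl. EC50 came from a four-parameter logistic fit of full concentration-effect curves, averaged over 3–8 independent curves.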

Test [3] has as its target P2Y purinoceptor 1 (Meleagris gallopavo, UniProt P49652). As to the kind of experiment: Measure of Agonist Potency at turkey Purinoceptor P2Y1 stably expressed in 131N1 astrocytoma cell.
Test [4] addresses T2, P2Y purinoceptor 4 (Homo sapiens, UniProt P51582). Description: Measure of % Agonist Potency at human P2Y purinoceptor 4 (hP2Y4) stably expressed in […] astrocytoma cell at 10 uM.
Test [5] has as its target T3, P2Y purinoceptor 11 (Homo sapiens) (UniProt Q96G91).
T3 sequence (whole entry): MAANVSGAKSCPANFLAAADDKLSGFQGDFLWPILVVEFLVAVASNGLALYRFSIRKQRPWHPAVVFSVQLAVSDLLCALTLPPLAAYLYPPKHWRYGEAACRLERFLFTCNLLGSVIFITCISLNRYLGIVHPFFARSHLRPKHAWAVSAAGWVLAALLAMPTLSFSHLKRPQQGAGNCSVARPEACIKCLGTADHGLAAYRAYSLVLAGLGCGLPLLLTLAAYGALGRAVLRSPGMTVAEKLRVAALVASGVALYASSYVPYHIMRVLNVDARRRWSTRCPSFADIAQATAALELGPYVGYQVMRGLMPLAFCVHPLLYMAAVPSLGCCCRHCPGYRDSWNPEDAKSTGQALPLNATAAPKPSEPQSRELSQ
As to the kind of experiment: Measure of Agonist Potency at human P2Y purinoceptor 11 (hP2Y11) stably expressed in […] astrocytoma cell at 10 uM.

In test [6] the target is P2Y purinoceptor 2 (Homo sapiens, UniProt P41231). As to the kind of experiment: Measure of Agonist Potency at human P2Y purinoceptor 2 (hP2Y2) stably expressed in […] astrocytoma cell. In short, it runs like this:
as §1

For test [7], the target named is T2, P2Y purinoceptor 4. As to the kind of experiment: Measure of Agonist Potency at human P2Y purinoceptor 4 (hP2Y4) stably expressed in 131N1 astrocytoma cell. In short, it runs like this:
as §1

Test [8] has as its target T3, P2Y purinoceptor 11 (Homo sapiens). As to the kind of experiment: Measure of Agonist Potency at human P2Y purinoceptor 11 (hP2Y11) stably expressed in […] astrocytoma cell at 10 uM; NE means no effect at 100 uM.
Test [9] concerns the target P2Y purinoceptor 1 (Homo sapiens, UniProt P47900). Description: Measure of Agonist Potency at human P2Y purinoceptor 1 (hP2Y1) stably expressed in […] astrocytoma cell. In a few lines:
as §1

Test [10] addresses T2, P2Y purinoceptor 4. As to the kind of experiment: Measure of Agonist Potency at human P2Y purinoceptor 4 (hP2Y4) stably expressed in […] astrocytoma cell; NE means no effect at 100 uM. In short, it runs like this:
as §1

Test [11] deals with T1, P2Y purinoceptor 6. Description: Measure of Agonist Potency at human P2Y purinoceptor 6 (hP2Y6) stably expressed in 131N1 astrocytoma cell. In short, it runs like this: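 Human P2Y6 stably expressed in 1321N1 astrocytoma cells; cells labelled overnight with 1 μCi/well [³H]myo-inositol in inositol-free DMEM. [³H]inositol phosphate formation measured next day over 10 min at 37 °C with 10 mM LiCl. Full concentration-effect curves fitted by four-parameter logistic equation; EC50 averaged from 3–8 independent curves (mean ± SE).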

T1 sequence (Q15077 whole entry): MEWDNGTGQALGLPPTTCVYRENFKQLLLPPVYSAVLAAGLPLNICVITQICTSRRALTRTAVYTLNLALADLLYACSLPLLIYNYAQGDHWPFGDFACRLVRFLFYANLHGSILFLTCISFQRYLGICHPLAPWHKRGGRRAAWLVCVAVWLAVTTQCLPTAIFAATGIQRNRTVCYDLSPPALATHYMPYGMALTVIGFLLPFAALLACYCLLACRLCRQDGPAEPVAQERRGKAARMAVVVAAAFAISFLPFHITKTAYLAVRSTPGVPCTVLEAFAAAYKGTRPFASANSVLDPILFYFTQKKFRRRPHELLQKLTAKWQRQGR
T2 sequence (P51582 whole entry): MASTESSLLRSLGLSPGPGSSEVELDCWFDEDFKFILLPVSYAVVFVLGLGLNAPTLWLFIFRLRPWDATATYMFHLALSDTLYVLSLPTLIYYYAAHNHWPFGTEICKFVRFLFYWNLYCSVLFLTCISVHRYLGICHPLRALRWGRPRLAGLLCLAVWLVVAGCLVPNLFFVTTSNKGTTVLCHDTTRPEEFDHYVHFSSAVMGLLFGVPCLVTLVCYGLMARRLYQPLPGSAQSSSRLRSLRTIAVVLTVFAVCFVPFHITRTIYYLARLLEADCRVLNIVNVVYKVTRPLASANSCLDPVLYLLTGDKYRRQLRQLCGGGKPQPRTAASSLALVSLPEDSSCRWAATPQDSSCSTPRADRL
Sequence of P2Y purinoceptor 1 (Meleagris gallopavo) (P49652 whole entry): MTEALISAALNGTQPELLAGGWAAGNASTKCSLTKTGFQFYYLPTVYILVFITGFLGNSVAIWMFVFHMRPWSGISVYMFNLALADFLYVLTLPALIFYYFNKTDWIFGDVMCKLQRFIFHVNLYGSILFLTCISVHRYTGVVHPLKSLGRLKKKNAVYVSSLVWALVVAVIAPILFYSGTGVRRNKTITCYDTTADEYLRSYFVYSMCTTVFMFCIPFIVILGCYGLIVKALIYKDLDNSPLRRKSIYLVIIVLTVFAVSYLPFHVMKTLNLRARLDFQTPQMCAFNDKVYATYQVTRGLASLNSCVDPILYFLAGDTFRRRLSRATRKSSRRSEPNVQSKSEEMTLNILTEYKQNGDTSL
Sequence of P2Y purinoceptor 1 (Meleagris gallopavo, UniProt P49652) (P49652 whole entry): as above
Sequence of P2Y purinoceptor 1 (Homo sapiens, UniProt P47900) (P47900 whole entry): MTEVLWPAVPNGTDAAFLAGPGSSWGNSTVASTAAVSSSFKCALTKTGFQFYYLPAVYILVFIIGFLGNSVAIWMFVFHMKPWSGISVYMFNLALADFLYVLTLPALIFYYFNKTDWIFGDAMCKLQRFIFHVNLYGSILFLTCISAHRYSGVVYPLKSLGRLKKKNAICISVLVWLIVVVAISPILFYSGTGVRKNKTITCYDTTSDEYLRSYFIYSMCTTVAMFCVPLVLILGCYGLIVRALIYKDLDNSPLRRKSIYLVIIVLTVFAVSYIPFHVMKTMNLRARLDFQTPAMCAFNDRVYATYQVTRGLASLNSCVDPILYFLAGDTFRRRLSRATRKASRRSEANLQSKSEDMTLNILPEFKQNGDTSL
Sequence of P2Y purinoceptor 2 (P41231 whole entry): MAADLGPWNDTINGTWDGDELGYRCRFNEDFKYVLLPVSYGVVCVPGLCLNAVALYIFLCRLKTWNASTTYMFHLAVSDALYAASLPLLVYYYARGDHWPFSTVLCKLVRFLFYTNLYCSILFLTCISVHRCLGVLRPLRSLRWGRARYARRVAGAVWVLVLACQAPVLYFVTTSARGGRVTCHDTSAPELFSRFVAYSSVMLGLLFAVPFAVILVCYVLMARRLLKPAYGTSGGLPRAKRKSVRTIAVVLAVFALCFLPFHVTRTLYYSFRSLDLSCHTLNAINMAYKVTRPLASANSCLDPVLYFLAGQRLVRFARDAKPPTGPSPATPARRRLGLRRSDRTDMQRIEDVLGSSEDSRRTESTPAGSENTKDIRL

Regarding `Nc1ncnc2c1ncn2[C@@]12C[C@H]1[C@H](COP(=O)(O)O)[C@@H](O)[C@H]2O`, the NE result in [1] was “inactive”.

With `O=c1ccn(C2C(O)C(O)C3(COP(=O)(O)O)CC23)c(=O)[nH]1` (stereo unspecified), the Agonist effect result in [2] was “inactive”.

Take `O=c1ccn(C2C(O)C(O)C3(COP(=O)(O)OP(=O)(O)O)CC23)c(=O)[nH]1` (stereo unspecified): the Agonist effect result in test [2] is “inactive”.

With `O=c1ccn(C2O[C@H](COP(=O)(O)O)[C@@H](O)[C@@H]2O)c(=O)[nH]1` (stereo partly specified), the Agonist effect entry in [2] was “inactive”.

For `Nc1ncnc2c1ncn2[C@H]1[C@H](O)[C@H](O)[C@]2(COP(=O)(O)OP(=O)(O)OP(=O)(O)O)C[C@H]12` (stereo in doubt; form 1), the EC50 came to 14 nM in [3] and 91 nM in [6]. Moreover, the Activity is 32% in test [4] and 34.5% in [5].

In the case of `Nc1ncnc2c1ncn2[C@@H]1O[C@H](COP(=O)(O)O)[C@@H](O)[C@H]1O` (stereo in doubt; form 1), the NE result in test [1] is “inactive”.

`Nc1ncnc2c1ncn2[C@@H]1O[C@H](COP(=O)(O)O)[C@@H](O)[C@H]1O` (stereo in doubt; form 2): in [1], the NE result is “inactive”.

Consider `O=c1ccn([C@H]2[C@H](O)[C@H](O)[C@]3(COP(=O)(O)OP(=O)(O)OP(=O)(O)O)C[C@H]23)c(=O)[nH]1` (stereo in doubt; form 2) [N-METHANOCARBA-UTP], for which the EC50 is 85 nM in test [7] and 15.9 nM in test [6]. The Agonist effect entry in test [2] is “inactive”. Moreover, in test [8], the NE result was “inactive”.

For the compound `Nc1ncnc2c1ncn2[C@@H]1O[C@H](COP(=O)(O)O)[C@@H](O)[C@H]1O` (stereo in doubt; form 3) [ADENOSINE PHOSPHATE], the EC50 in test [3] was 2800 nM; in test [9], 1500 nM.

Consider `Nc1ncnc2c1ncn2[C@@H]1O[C@H](COP(=O)(O)O)[C@@H](O)[C@H]1O` (stereo in doubt; form 4), for which the NE result in test [8] and in test [10] was “inactive” each time.

With `Nc1ncnc2c1ncn2[C@@H]1O[C@H](COP(=O)(O)O)[C@@H](O)[C@H]1O` (stereo in doubt; form 4) [ADENOSINE PHOSPHATE], the EC50 in [3] amounted to 3500 nM; in test [9] it was 7200 nM.

`O=c1ccn([C@@H]2O[C@H](COP(=O)(O)OP(=O)(O)O)[C@@H](O)[C@H]2O)c(=O)[nH]1` [URIDINE_DIPHOSPHATE]: in [11], the EC50 was found to be 15 nM.
